Test results reported in ChEMBL document CHEMBL1126099, “Synthesis and biological characterization of alpha-(4-fluorophenyl)-4-(5-fluoro-2-pyrimidinyl)-1-piperazinebutanol and analogues as potential atypical antipsychotic agents” (J Med Chem, 1992).
pIC50: −log10 of the molar value. The source made the active and inactive calls. The rule behind the calls is not given here.

Columns and labels:
[1] = target: T1, Adrenergic receptor alpha-1 (Rattus norvegicus, UniProt P15823+P23944+P43140); assay: Inhibition of [3H]WB-4101 binding to rat cortical Alpha-1 adrenergic receptor in vitro; format: protein assay
T1 sequence (P15823 whole entry): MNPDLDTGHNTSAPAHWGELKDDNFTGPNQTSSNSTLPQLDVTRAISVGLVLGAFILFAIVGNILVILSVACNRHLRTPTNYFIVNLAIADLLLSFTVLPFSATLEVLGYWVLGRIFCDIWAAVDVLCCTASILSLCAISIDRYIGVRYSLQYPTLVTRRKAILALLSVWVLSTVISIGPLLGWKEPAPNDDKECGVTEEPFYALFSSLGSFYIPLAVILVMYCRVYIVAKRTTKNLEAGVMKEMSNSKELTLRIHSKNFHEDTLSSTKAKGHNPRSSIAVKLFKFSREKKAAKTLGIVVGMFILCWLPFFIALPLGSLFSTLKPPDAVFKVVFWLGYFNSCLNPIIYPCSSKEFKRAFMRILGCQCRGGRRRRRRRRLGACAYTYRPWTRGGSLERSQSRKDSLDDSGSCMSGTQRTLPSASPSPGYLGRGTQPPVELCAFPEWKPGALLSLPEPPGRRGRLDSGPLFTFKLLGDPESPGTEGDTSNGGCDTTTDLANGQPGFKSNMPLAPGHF
T1 sequence (P23944 whole entry): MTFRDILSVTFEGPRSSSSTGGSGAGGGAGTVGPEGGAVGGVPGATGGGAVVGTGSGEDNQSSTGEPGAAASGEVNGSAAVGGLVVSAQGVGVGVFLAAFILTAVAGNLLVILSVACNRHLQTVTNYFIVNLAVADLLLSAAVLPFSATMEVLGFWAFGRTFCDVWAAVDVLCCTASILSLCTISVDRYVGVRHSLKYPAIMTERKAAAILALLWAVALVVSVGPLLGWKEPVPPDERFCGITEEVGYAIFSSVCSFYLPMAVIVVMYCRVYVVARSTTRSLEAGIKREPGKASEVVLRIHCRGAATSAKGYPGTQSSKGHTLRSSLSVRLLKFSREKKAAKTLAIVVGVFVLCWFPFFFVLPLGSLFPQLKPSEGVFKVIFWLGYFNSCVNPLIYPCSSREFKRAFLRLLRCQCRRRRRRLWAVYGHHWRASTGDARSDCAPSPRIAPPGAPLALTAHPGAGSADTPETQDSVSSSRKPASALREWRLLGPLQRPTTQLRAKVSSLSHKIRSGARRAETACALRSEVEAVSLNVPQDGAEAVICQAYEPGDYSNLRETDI
T1 sequence (P43140 whole entry): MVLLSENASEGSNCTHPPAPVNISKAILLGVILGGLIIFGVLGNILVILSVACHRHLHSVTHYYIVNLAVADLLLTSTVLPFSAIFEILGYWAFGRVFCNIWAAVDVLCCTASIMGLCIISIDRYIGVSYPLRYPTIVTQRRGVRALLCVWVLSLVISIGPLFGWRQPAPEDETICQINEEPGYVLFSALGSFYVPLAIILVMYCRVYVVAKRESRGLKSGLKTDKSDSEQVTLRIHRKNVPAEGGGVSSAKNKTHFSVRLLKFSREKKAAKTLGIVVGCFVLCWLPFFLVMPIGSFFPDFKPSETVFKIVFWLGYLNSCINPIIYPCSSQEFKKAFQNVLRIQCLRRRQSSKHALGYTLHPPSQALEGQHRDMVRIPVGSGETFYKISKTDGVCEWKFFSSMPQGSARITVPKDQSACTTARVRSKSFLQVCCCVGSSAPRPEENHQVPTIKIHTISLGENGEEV
How it was run: (§1)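 Competition binding against tritiated radioligand. Test drug was run at five concentrations in a single experiment, and IC50 (nM) was derived from displacement.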

[2] = target: T2, Sigma non-opioid intracellular receptor 1 (Rattus norvegicus, UniProt Q9R0C9); assay: Displacement of (+)-[3H]-3-PPP from rat cortical sigma site; how it was run: as §1
T2 sequence (Q9R0C9 whole entry): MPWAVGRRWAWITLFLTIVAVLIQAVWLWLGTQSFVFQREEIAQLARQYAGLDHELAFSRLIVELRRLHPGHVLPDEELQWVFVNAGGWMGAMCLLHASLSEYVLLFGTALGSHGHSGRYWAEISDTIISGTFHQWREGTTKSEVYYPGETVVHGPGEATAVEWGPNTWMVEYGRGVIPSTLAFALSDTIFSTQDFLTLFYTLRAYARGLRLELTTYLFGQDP

[3] = organism: Rattus norvegicus; assay: Effective peroral dose for inhibition of conditioned avoidance response in rats; format: functional; settings: po
[4] = organism: Rattus norvegicus; assay: Inhibition of apomorphine-induced stereotypy in rats via peroral route; format: functional
[5] = target: D(2) dopamine receptor (Rattus norvegicus, UniProt P61169); assay: In vitro inhibitory against radioligand [3H]spiperone binding to rat striatal Dopamine receptor D2; how it was run: as §1
D(2) dopamine receptor, sequence (P61169 whole entry): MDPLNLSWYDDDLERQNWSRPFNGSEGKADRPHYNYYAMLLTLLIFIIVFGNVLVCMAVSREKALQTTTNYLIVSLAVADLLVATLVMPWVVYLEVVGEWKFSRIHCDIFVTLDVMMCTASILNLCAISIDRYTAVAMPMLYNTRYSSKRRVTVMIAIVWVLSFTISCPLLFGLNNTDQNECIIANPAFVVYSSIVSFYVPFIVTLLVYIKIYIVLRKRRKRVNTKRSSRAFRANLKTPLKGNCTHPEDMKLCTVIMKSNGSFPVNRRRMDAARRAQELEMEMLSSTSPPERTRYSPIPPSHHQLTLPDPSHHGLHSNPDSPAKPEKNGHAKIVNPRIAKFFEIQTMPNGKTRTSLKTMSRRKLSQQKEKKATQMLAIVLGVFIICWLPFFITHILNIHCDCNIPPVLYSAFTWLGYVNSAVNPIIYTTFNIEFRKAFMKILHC

[6] = test system: Rattus norvegicus; assay: Effective in vivo peroral dose against induction of catalepsy in rats; format: functional
[7] = organism: Mus musculus; assay: Effective dose for inhibition of physostigmine induced lethality in mouse; format: functional
[8] = test system: Rattus norvegicus; assay: Effective dose for reversal of trifluoperazine-induced catalepsy in rats; I=Inactive (ED50 mg/Kg); format: functional, organism-based
[9] = organism: Rattus norvegicus; assay: Effective dose for motor incoordination in rats was determined by rotarod method; format: functional
[10] = organism: Rattus norvegicus; assay: Effective dose for ethanol potentiation in rats; format: functional
[11] = organism: Mus musculus; assay: Effective dose for inhibition of norepinephrine induced lethality in mouse; format: functional
[12] = organism: Rattus norvegicus; assay: Effective dose for inhibition of spontaneous motor activity in rats; format: functional
[13] = target: T1, Adrenergic receptor alpha-1; assay: Inhibitory concentration against radioligand [3H]-WB- 4101 binding to rat cortical Alpha-1 adrenergic receptor; format: protein assay; how it was run: as §1
[14] = target: T2, Sigma non-opioid intracellular receptor 1; assay: Compound was tested in vitro for its ability to displace radioligand (+)-[3H]-3-PPP from rat cortical sigma receptor
[15] = Rattus norvegicus, po, read-out: ED50

| Structure (SMILES) | IC50 [1] [nM] | pIC50 [2] | ED50 [3] [mg/kg] | ED50 [4, 15] [mg/kg] | pIC50 [5] | ED50 [6, 15] [mg/kg] | also measured |
| --- | --- | --- | --- | --- | --- | --- | --- |
| O/N=C(\CCCN1CCN(c2ncc(F)cn2)CC1)c1ccc(F)cc1 | 22 | 7.09 | > 100 |  |  |  |  |
| Oc1nc(N2CCN(CCCC(O)c3ccc(F)cc3)CC2)ncc1F (stereo unspecified) | > 1000 | < 6.00 | > 100 | > 100 | < 6.00 |  |  |
| OC(CCN1CCN(c2ncc(F)cn2)CC1)c1ccc(F)cc1 (stereo unspecified) | 814 | 6.80 | > 100 | > 100 | < 6.00 |  |  |
| CCC(O)(CCCN1CCN(c2ncccn2)CC1)c1ccc(F)cc1 (stereo unspecified) | 230 |  | > 100 | > 100 | 6.38 |  |  |
| CSc1nc(N2CCN(CCCC(O)c3ccc(F)cc3)CC2)ncc1F (stereo unspecified) | 305 | 7.59 | > 100 | > 100 | < 6.00 |  |  |
| O=C(CCCN1CCN(c2ncc(F)cn2)CC1)c1ccc(F)cc1 | 29 | 6.89 | 36.3 | 58.9 |  | 144 |  |
| NC(CCCN1CCN(c2ncc(F)cn2)CC1)c1ccc(F)cc1 (stereo unspecified) | 446 | ~6.00 | > 100 |  | < 6.00 |  |  |
| OC(CCCN1CCN(c2ncccn2)CC1)c1ccc(F)cc1 (stereo unspecified) | 162 | 6.89 | 25 | 32.3 | 5.86 | > 100 |  |
| CCC(O)(CCCN1CCN(c2ncc(F)cn2)CC1)c1ccc(F)cc1 (stereo unspecified) | > 1000 | 6.43 | 48.5 | > 50 | 5.43 | > 100 |  |
| O=C(CCCN1CCN(c2ncc(Cl)cn2)CC1)c1ccc(F)cc1 | 51 |  | > 100 |  | 6.09 |  |  |
| O=C(CCCN1CCC(O)(c2ccc(Cl)cc2)CC1)c1ccc(F)cc1 [HALOPERIDOL] |  |  | 2.8 | 0.5 |  | 0.58 | ED50 [7]: > 80 mg/kg; Activity [8]: inactive; ED50 [9]: 5.2 mg/kg; ED50 [10]: 0.28 mg/kg; ED50 [11]: 26 mg/kg; ED50 [12]: 0.73 mg/kg |
| N#CC(CCCN1CCN(c2ncc(F)cn2)CC1)c1ccc(F)cc1 (stereo unspecified) | 266 | 6.72 | 19.8 | > 100 | 5.73 | > 100 |  |
| CSc1ccc2c(c1)N(CCC1CCCCN1C)c1ccccc1S2 (stereo unspecified) [THIORIDAZINE] |  | 6.12 |  | 280 |  |  | ED50 [7]: 45 mg/kg; Activity [8]: inactive; ED50 [9]: 20 mg/kg; ED50 [10]: 56 mg/kg; ED50 [11]: 2.2 mg/kg; ED50 [12]: 33 mg/kg |
| O[C@@H](CCCN1CCN(c2ncc(F)cn2)CC1)c1ccc(F)cc1 [BMY-14802] |  |  |  |  |  |  | ED50 [6]: 38.1 mg/kg; ED50 [4]: 25.4 mg/kg; IC50 [13]: 570 nM |
| O=C(CCCN1CCN(c2ncc(Br)cn2)CC1)c1ccc(F)cc1 | 72 | 7.07 | > 100 |  | 5.66 |  |  |
| O=C(CCCN1CCN(c2ncccn2)CC1)c1ccc(F)cc1 | 6 | 6.37 | 25.3 | 21.6 | 6.17 | > 100 |  |
| OC(CCCN1CCN(c2ncc(Cl)cn2)CC1)c1ccc(F)cc1 (stereo unspecified) | 1420 | 7.66 | 87.1 | > 100 | 5.25 | 148 |  |
| CN1CCN(C2=Nc3cc(Cl)ccc3Nc3ccccc32)CC1 [CLOZAPINE] |  |  |  |  |  | > 200 | ED50 [7]: 5.4 mg/kg; Activity [8]: inactive; ED50 [9]: 7.9 mg/kg; pIC50 [14]: < 6.00; ED50 [11]: 3.5 mg/kg |
| CSc1nc(N2CCN(CCCC(=O)c3ccc(F)cc3)CC2)ncc1F | 95 | 6.92 | > 100 | > 100 | 6.40 |  |  |
| OC(CCCN1CCN(c2ncccn2)CC1)(c1ccc(F)cc1)c1ccc(F)cc1 | 400 | < 6.00 | 52.9 | > 50 | 6.70 |  |  |
| OC(CCCN1CCN(c2ncc(Br)cn2)CC1)c1ccc(F)cc1 (stereo unspecified) | 1500 | 7.59 | 50 | > 65 | < 6.00 | 108 |  |
| Fc1ccc(/C=C(\CCN2CCN(c3ncccn3)CC2)c2ccc(F)cc2)cc1 | 375 | < 6.00 | > 100 |  | 5.77 |  |  |
| Fc1ccc(/C=C(\CCN2CCN(c3ncc(F)cn3)CC2)c2ccc(F)cc2)cc1 | 756 | < 6.00 | > 100 |  | 5.06 |  |  |
| COc1nc(N2CCN(CCCC(O)c3ccc(F)cc3)CC2)ncc1F (stereo unspecified) | 180 | 7.62 | 40.8 | 54 | 5.40 | 79.2 |  |
| OC(CCCN1CCN(c2ncc(F)cn2)CC1)(c1ccc(F)cc1)c1ccc(F)cc1 | 1140 |  | > 100 |  |  |  |  |
| CC(O)(CCCN1CCN(c2ncc(F)cn2)CC1)c1ccc(F)cc1 (stereo unspecified) |  | 6.96 | > 25 | > 50 | 5.67 | > 100 |  |
